{"data": "Measurements from different studies", "target": "Serine/threonine-protein kinase 24 (STK24, Homo sapiens, UniProt Q9Y6E0)", "note": "Each line is one published result; the experiments were not run side by side."}
{"SMILES": "Cn1cncc1[C@@](O)(COc1ccc(C#N)cc1-c1ccc(OC(F)(F)F)cc1)c1ccc(C#N)cc1", "assay": "cell-free assay, competition with immobilised ligand", "setting": "1 µM", "quantity": "remaining binding", "value": "100%"}
{"SMILES": "COCc1c(-c2cc3cc(C)cc(OC)c3s2)c2c(N)ncnn2c1CN1CCNC(=O)C1", "assay": "cell-free assay, competition with immobilised ligand", "setting": "1 µM", "quantity": "inhibition", "value": "90.6%"}
{"SMILES": "Cc1nn(C)cc1-c1nc2c(N3CCN(Cc4ccc(Cl)cc4)CC3)c(Cl)cnc2[nH]1", "assay": "binding, competition with immobilised ligand", "setting": "1 µM", "quantity": "remaining binding", "value": "85%"}
{"SMILES": "Cn1cc(-c2cc(F)cc(N3CCn4c(cc5c4CCCC5)C3=O)c2CO)cc(Nc2ccc(N3CCN(C4COC4)CC3)cn2)c1=O", "assay": "enzyme activity, inhibitor", "setting": "0.1 µM", "quantity": "inhibition", "value": "18%"}
{"SMILES": "Nc1ncc(-c2nc(N3CCOCC3)nc(N3CCOCC3)n2)c(C(F)F)n1", "assay": "binding, competition with immobilised ligand", "setting": "10 µM", "quantity": "remaining binding", "value": "91%"}
{"SMILES": "COc1ncccc1-c1cnn2ccc(N3CCN(C(=O)OC(C)C)CC3)nc12", "assay": "binding, competition with immobilised ligand", "setting": "1 µM", "quantity": "remaining binding", "value": "84%"}
{"SMILES": "CC(C)(C)c1cc(C=C(C#N)C#N)cc(Br)c1O", "assay": "enzyme activity, inhibitor", "setting": "0.5 µM", "quantity": "remaining activity", "value": "96.3%"}
{"SMILES": "Cn1cc(-c2cccc(N3CCc4c(sc5c4CC(C)(C)C5)C3=O)c2CO)cc(Nc2ccncn2)c1=O", "assay": "enzyme activity, inhibitor", "setting": "1 µM", "quantity": "inhibition", "value": "3%"}
{"SMILES": "O=c1[nH]c2ccccc2n1C1CCN(Cc2ccc(-c3[nH]c4cc5ncnc5cc4nc3-c3ccccc3)cc2)CC1", "assay": "cell-free assay", "setting": "0.5 µM", "quantity": "remaining signal", "value": "90.7%"}
{"SMILES": "N#CC1(c2ccccn2)CCN(Cc2cc(C(=O)O)c(=O)n3ccccc23)CC1", "assay": "cell-free assay, competition with immobilised ligand", "setting": "1 µM", "quantity": "remaining binding", "value": "100%"}
